In ChEMBL document CHEMBL2046347, “Structure-activity relationships in human Toll-like receptor 2-specific monoacyl lipopeptides” (J Med Chem, 2012) one finds inhibition and Activity data, which are given here for 22 compounds.

The source made the active and inactive calls. The calls are words filed in the database; no cut-off is given here.

What all share (format): functional, cell-based
Assay [1] deals with Toll-like receptor 2 (Homo sapiens) (UniProt O60603). Put plainly: Antagonistic activity at human TLR2 expressed in HEK293 cells assessed as inhibition of PAM2CS-induced NFkappaB translocation by secretory alkaline phosphatase reporter gene assay. In a few lines: (§1)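 Reporter HEK293 lines (human or murine TLR2, NF-κB-inducible secreted alkaline phosphatase) plated at ~10⁵ cells/mL. Stimulated with PAM2CS (1 μg/mL) or lipoteichoic acid (1 μg/mL) in the presence of graded test-compound concentrations. Phosphatase activity in supernatant measured spectrophotometrically at 620 nm using a phosphatase-specific chromogen.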

In assay [2] the target is Toll-like receptor 2 (Mus musculus) (UniProt Q9QUN7). The assay is described as follows: Antagonistic activity at mouse TLR2 expressed in HEK293 cells assessed as inhibition of lipoteichoic acid-induced NFkappaB translocation by secretory alkaline phosphatase reporter gene assay. The procedure, abridged:
as §1

Assay [3] concerns the target Toll-like receptor 2 (Homo sapiens) (UniProt O60603). Put plainly: Agonist activity at human TLR2 expressed in HEK293 cells assessed as NFkappaB translocation at 10 uM after 12 hrs by secretory alkaline phosphatase reporter gene assay. Background: A reporter such as luciferase makes a cellular process visible.
Assay [4] shares this target. Put plainly: Antagonistic activity at human TLR2 expressed in HEK293 cells assessed as inhibition of lipoteichoic acid-induced NFkappaB translocation by secretory alkaline phosphatase reporter gene assay. In a few lines:
as §1

Assay [5] has as its target Toll-like receptor 2 (Mus musculus) (UniProt Q9QUN7). Put plainly: Antagonistic activity at mouse TLR2 expressed in HEK293 cells assessed as inhibition of PAM2CS-induced NFkappaB translocation by secretory alkaline phosphatase reporter gene assay. The procedure, abridged:
as §1

Assay [6] shares this target. The assay is described as follows: Agonist activity at mouse TLR2 expressed in HEK293 cells assessed as NFkappaB translocation after 12 hrs by secretory alkaline phosphatase reporter gene assay. In a few lines:
(§2)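 HEK293 cells stably carrying human or murine TLR2 plus an NF-κB-driven secreted alkaline phosphatase reporter, kept in selection medium with zeocin and normocin. Seeded at ~10⁵ cells/mL and grown to confluency, then exposed to serially diluted compounds for 12 h. Secreted phosphatase in supernatant read colorimetrically at 620 nm with an alkaline phosphatase-specific chromogen in detection medium.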

Assay [7] concerns the target Toll-like receptor 2 (Homo sapiens) (UniProt O60603). Put plainly: Agonist activity at human TLR2 expressed in HEK293 cells assessed as NFkappaB translocation after 12 hrs by secretory alkaline phosphatase reporter gene assay. In a few lines: as §2

Chain of Toll-like receptor 2 (Mus musculus) (Q9QUN7 whole entry): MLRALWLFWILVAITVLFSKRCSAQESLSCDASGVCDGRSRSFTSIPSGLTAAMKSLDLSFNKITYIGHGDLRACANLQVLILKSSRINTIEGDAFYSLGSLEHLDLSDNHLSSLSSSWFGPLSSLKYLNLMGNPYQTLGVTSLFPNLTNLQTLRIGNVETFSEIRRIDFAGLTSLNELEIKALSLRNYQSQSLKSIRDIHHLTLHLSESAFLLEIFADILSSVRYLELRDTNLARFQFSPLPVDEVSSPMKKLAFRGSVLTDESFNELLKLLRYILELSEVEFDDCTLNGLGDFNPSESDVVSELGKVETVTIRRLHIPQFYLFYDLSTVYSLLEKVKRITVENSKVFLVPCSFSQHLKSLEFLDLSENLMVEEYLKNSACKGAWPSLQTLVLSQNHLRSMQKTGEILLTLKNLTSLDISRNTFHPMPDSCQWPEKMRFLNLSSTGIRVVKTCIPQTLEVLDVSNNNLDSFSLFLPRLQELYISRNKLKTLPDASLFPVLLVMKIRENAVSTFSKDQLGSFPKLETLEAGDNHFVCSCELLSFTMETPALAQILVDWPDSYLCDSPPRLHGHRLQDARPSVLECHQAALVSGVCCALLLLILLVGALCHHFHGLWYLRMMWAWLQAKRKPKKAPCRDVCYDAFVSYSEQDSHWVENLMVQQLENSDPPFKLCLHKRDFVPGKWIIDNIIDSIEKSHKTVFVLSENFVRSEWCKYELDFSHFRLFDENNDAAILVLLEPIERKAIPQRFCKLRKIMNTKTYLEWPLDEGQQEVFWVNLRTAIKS
Chain of Toll-like receptor 2 (Homo sapiens) (O60603 whole entry): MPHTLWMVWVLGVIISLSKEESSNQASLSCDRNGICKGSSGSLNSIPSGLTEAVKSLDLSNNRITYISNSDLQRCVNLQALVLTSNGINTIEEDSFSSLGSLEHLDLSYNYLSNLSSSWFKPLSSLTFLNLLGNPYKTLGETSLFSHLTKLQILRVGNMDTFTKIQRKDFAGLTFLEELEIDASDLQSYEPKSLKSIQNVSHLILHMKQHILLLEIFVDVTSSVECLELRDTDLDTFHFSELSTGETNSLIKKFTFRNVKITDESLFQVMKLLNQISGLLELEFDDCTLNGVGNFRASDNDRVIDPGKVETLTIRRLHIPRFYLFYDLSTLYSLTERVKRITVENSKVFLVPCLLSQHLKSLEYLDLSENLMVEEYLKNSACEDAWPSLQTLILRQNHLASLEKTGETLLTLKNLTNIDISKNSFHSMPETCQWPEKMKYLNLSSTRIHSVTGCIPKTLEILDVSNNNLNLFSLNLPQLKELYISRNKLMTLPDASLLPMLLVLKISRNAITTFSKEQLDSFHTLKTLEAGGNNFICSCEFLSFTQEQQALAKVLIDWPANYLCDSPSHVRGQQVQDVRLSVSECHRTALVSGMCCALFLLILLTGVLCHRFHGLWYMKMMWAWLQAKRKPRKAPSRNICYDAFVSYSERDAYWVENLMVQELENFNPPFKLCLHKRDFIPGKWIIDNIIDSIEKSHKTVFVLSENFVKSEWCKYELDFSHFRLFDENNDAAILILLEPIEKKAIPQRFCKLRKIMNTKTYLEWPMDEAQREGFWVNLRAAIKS

With `CCCC(=O)OCCSC[C@H](N)C(=O)N[C@@H](CO)C(=O)OC`, the inhibition result in assay [1], in assay [2], in assay [4] and in assay [5] was “inactive” throughout. The outcome in assay [3] was inactive.
Consider `CCCCCCCCCCCCCCCC(=O)OCCSC[C@H](NC(C)=O)C(=O)N[C@@H](CO)C(=O)OC`, for which the outcome in assay [6] was inactive.
Turning to `CCCCCCCCCCCCCCCC(=O)OCCSC[C@H](NS(=O)(=O)C(F)(F)F)C(=O)N[C@@H](CO)C(=O)OC`, the result in assay [7] was inactive.
Turning to `CCCCCCCCCCCCCCCC(=O)OCCSC[C@H](NC(=O)CCC)C(=O)N[C@@H](CO)C(=O)OC`, in assay [6], the outcome was inactive.
As for `COC(=O)[C@H](CO)NC(=O)[C@@H](N)CSCCOC(=O)c1ccc(-c2ccc(-c3ccccc3)cc2)cc1`, the inhibition entry in assay [1], in assay [2], in assay [4] and in assay [5] was “inactive” in each case. Moreover, the result in assay [3] was inactive.
Regarding `CCCCCCCCCCCCCCCCN[C@@H](CSCCOC(=O)CCCCCCCCCCCCCCC)C(=O)N[C@@H](CO)C(=O)OC`, the result in assay [3] was inactive.
Still for that read-out and setting: next, `CCCCCCCCCCCCCCNCC(=O)OCCSC[C@H](N)C(=O)N[C@@H](CO)C(=O)OC`: “inactive”.
For `CCCCCCCCCCCCCCCC(=O)OCCSC[C@H](N)C(=O)N[C@@H](CO)C(=O)OC`, the result in assay [6] was inactive.
With `CCCCCCCCCCCCCCN(CCCCCCCCCCCCCC)CC(=O)OCCSC[C@H](N)C(=O)N[C@@H](CO)C(=O)OC`, the outcome in assay [3] was inactive.
With `CCCCCCCC(=O)OCCSC[C@H](N)C(=O)N[C@@H](CO)C(=O)OC`, the inhibition entry in assay [1], in assay [2], in assay [4] and in assay [5] was “inactive” throughout. For the same compound, the outcome in assay [3] was inactive.
With `CCCCCCCCCCCCCCCC(=O)N[C@@H](CSCCOC(=O)CCCCCCCCCCCCCCC)C(=O)N[C@@H](CO)C(=O)OC`, in assay [3], the result was inactive.
In the case of `COC(=O)[C@H](CO)NC(=O)[C@@H](N)CSCCOC(=O)c1ccc(-c2ccccc2)cc1`, the inhibition entry in assay [1], in assay [2], in assay [4] and in assay [5] was “inactive” in each case. The outcome in assay [3] was inactive.
Consider `CCCCCCCCCCCCCCCC(=O)OCCSC[C@H](NS(=O)(=O)c1ccc(C)cc1)C(=O)N[C@@H](CO)C(=O)OC`, for which the result in assay [7] was inactive.
On the same count and under the same terms, the value for `CCCCCCCCCCCCCCCC(=O)OCCSC[C@H](N)C(=O)N[C@@H](COC(C)=O)C(=O)OC` was “Active”.
Turning to `CCCCCCCCCCCCCCCC(=O)OCCSC[C@H](NCC)C(=O)N[C@@H](CO)C(=O)OC`, the outcome in assay [3] was inactive.
Consider `CCCCCCCCCCCC(=O)OCCSC[C@H](N)C(=O)N[C@@H](CO)C(=O)OC`, for which the inhibition result in assay [1], in assay [2], in assay [4] and in assay [5] was “inactive” throughout. Also, the outcome in assay [3] was inactive.
With `CCCCCCCCCCCCCCCC(=O)OCCSC[C@H](NCCCCCCCC)C(=O)N[C@@H](CO)C(=O)OC`, the result in assay [3] was inactive.
`CCCCCCCCCCCCCCCC(=O)OCCSC[C@H](NS(C)(=O)=O)C(=O)N[C@@H](CO)C(=O)OC`: the outcome in assay [7] was inactive.
For `COC(=O)[C@H](CO)NC(=O)[C@@H](N)CSCCOC(=O)c1cccc(-c2ccccc2)c1`, the inhibition result in assay [1], in assay [2], in assay [4] and in assay [5] was “inactive” each time. In addition, in assay [3], the result was inactive.
As for `CCCCCCCCCCCCCCCC(=O)OCCSC[C@H](NC(=O)CCCCCCC)C(=O)N[C@@H](CO)C(=O)OC`, the result in assay [6] was inactive.
Turning to `CCCCCCCCCCCCCCCC(=O)OCCSC[C@H](NC(=O)C(Cl)(Cl)Cl)C(=O)N[C@@H](CO)C(=O)OC`, the outcome in assay [7] was inactive.
With `CCCCCCCCCCCCCCCCCC(=O)OCCSC[C@H](N)C(=O)N[C@@H](CO)C(=O)OC`, the result in assay [6] was inactive.
